Assays:
Type in all cases: cell-based
MDA-MB-231 = experiment: Inhibition of endoplasmic reticulum calcium channel in human MDA-MB-231 cells assessed as reduction in endoplasmic reticulum intracellular calcium release at 100 uM pretreated for 15 mins followed by SERCA inhibitor CPA addition measured after 700 secs by PBX dye based FLIPR assay relative to control
Outline: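 Same MDA-MB-231 PBX-dye FLIPR protocol: 15 min compound pretreatment at room temperature, then BAPTA (500 µM) and CPA (10 µM) to deplete ER stores. Peak 1 height after CPA addition (ER Ca2+ release) expressed as % inhibition relative to the DMSO control. Excitation 470–495 nm, emission 515–575 nm.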

[1] = biological target: T1, Calcium release-activated calcium channel protein 1 (Homo sapiens, UniProt Q96D31); experiment: Inhibition of […] Orai1-medited store operated calcium entry in human MDA-MB-231 cells at 100 uM pretreated for 15 mins followed by BAPTA addition by PBX dye based FLIPR assay relative to control
Outline: (§1)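 MDA-MB-231 cells seeded 2×10^3/well and used 3 days later. Loaded 1 h at 37 °C with 2 µM PBX calcium dye, 5% signal enhancer and 500 µM probenecid in PSS, pH 7.3. Compound pretreated 15 min at room temperature. Then 500 µM BAPTA, 10 µM CPA, and 0.5 mM CaCl2 700 s after CPA. Read-out: peak 2 height as % inhibition vs DMSO. 95% CI, n = 4.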
Target sequence in this assay (Q96D31 whole entry, looked up): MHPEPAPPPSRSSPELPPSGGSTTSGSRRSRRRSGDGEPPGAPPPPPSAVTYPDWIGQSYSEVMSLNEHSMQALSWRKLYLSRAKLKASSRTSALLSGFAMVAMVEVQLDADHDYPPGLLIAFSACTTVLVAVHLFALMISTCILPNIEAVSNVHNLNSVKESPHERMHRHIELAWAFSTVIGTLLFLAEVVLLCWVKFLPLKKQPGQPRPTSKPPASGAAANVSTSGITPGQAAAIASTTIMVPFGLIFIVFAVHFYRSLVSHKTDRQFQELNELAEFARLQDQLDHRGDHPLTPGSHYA

[2] = biological target: T1, Calcium release-activated calcium channel protein 1; experiment: Inhibition of […] Orai1-medited store operated calcium entry in human MDA-MB-231 cells pretreated for 15 mins followed by BAPTA addition by PBX dye based FLIPR assay; outline: as §1
Target sequence in this assay (Q96D31 whole entry): as the sequence (Q96D31 whole entry, looked up) above

SMILES | inhibition (MDA-MB-231) | inhibition [1] | IC50 [2]
O=C(Cc1ccccc1)N1N=C(c2ccc(F)cc2)CC1(O)C(F)(F)F (configuration not stated) | < 10% | < 10% | –
O=C(Cc1ccccc1)N1N=C(c2c(F)cccc2F)CC1(O)C(F)(F)F (configuration not stated) | < 10% | < 10% | –
Cc1cccc(CC(=O)N2N=C(c3cccc(C)c3)CC2(O)C(F)(F)F)c1 (configuration not stated) | < 10% | – | 45 µM
O=C(Cc1ccccc1)N1N=C(c2ccc(Br)cc2)CC1(O)C(F)(F)F (configuration not stated) | < 10% | < 10% | –
O=C(Cc1ccccc1)N1N=C(c2cccc(F)c2F)CC1(O)C(F)(F)F (configuration not stated) | < 10% | 80% | 55 µM
Cc1ccccc1C1=NN(C(=O)c2ccccc2)C(O)(C(F)(F)F)C1 (configuration not stated) | < 10% | 20% | –
O=C(Cc1ccccc1)N1N=C(c2cccc([N+](=O)[O-])c2)CC1(O)C(F)(F)F (configuration not stated) | < 10% | – | 89 µM
COc1ccc(CC(=O)N2N=C(c3cccc(C)c3)CC2(O)C(F)(F)F)cc1 (configuration not stated) | < 10% | – | 33 µM
O=C(Cc1ccccc1)N1N=C(c2cccc(OCCN3CCOCC3)c2)CC1(O)C(F)(F)F (configuration not stated) | 50% | 50% | –
O=C(Cc1ccccc1)N1N=C(c2ccccc2OC(F)(F)F)CC1(O)C(F)(F)F (configuration not stated) | < 10% | < 10% | –
Cc1ccccc1C1=NN(C(=O)Cc2cccc(Cl)c2)C(O)(C(F)(F)F)C1 (configuration not stated) | < 10% | – | 79 µM
Cc1ccc(CC(=O)N2N=C(c3cccc(C)c3)CC2(O)C(F)(F)F)cc1 (configuration not stated) | < 10% | – | 42 µM
Cc1ccccc1C1(O)CC(C(F)(F)F)=NN1C(=O)CC1CCCCC1 (configuration not stated) | < 10% | 20% | –
COc1cccc(CC(=O)N2N=C(c3ccccc3C)CC2(O)C(F)(F)F)c1 (configuration not stated) | < 10% | 60% | –
Cc1cccc(C2=NN(C(=O)Cc3ccccc3Cl)C(O)(C(F)(F)F)C2)c1 (configuration not stated) | < 10% | – | 42 µM
COc1ccc(C2=NN(C(=O)Cc3ccccc3)C(O)(C(F)(F)F)C2)cc1 (configuration not stated) | < 10% | < 10% | –
Cc1cccc(C2=NN(C(=O)CC3CCCCC3)C(O)(C(F)(F)F)C2)c1 (configuration not stated) | < 10% | < 10% | –
O=C(Cc1ccccc1)N1N=C(c2cccc(OC(F)(F)F)c2)CC1(O)C(F)(F)F (configuration not stated) | < 10% | 50% | –
O=C(Cc1ccccc1)N1N=C(c2ccccc2F)CC1(O)C(F)(F)F (configuration not stated) | < 10% | 30% | –
O=C(Cc1ccccc1)N1N=C(c2ccc3c(c2)CCCC3)CC1(O)C(F)(F)F (configuration not stated) | < 10% | 50% | 89 µM

SMILES | inhibition (MDA-MB-231) | inhibition [1] | IC50 [2]
Cc1ccccc1C1=NN(C(=O)Cc2ccccc2Cl)C(O)(C(F)(F)F)C1 (configuration not stated) | < 10% | – | 40 µM
Cc1cccc(C2=NN(C(=O)Cc3ccccc3)C(O)(C(F)(F)F)C2)c1 (configuration not stated) | < 10% | – | 36 µM
O=C(Cc1ccccc1)N1N=C(c2ccccc2Br)CC1(O)C(F)(F)F (configuration not stated) | < 10% | – | 30 µM
COc1ccc(CC(=O)N2N=C(c3ccccc3C)CC2(O)C(F)(F)F)cc1 (configuration not stated) | < 10% | 30% | –
O=C(Cc1ccccc1)N1N=C(C(F)(F)F)CC1(O)c1ccccc1[N+](=O)[O-] (configuration not stated) | 20% | 30% | –
Cc1cccc(CC(=O)N2N=C(c3ccccc3C)CC2(O)C(F)(F)F)c1 (configuration not stated) | < 10% | – | 42 µM
COc1cccc(CC(=O)N2N=C(c3cccc(C)c3)CC2(O)C(F)(F)F)c1 (configuration not stated) | < 10% | – | 32 µM
Cc1ccccc1C1=NN(C(=O)Cc2ccc(Cl)cc2)C(O)(C(F)(F)F)C1 (configuration not stated) | < 10% | – | 47 µM
O=C(Cc1ccccc1)N1N=C(c2ccccn2)CC1(O)C(F)(F)F (configuration not stated) | < 10% | 20% | –
O=C(Cc1ccccc1)N1N=C(c2ccc(OC(F)(F)F)cc2)CC1(O)C(F)(F)F (configuration not stated) | < 10% | < 10% | –
Cc1ccc(C2=NN(C(=O)Cc3ccccc3)C(O)(C(F)(F)F)C2)cc1 (configuration not stated) | < 10% | < 10% | –
O=C(Cc1ccccc1)N1N=C(c2cccc(Br)c2)CC1(O)C(F)(F)F (configuration not stated) | < 10% | – | 47 µM
COc1cccc(OC)c1C1=NN(C(=O)Cc2ccccc2)C(O)(C(F)(F)F)C1 (configuration not stated) | < 10% | < 10% | –
O=C(Cc1ccccc1)N1N=C(c2cccc(Cl)c2)CC1(O)C(F)(F)F (configuration not stated) | < 10% | – | 48 µM
O=C(Cc1ccccc1)N1N=C(c2ccc(Cl)cc2Cl)CC1(O)C(F)(F)F (configuration not stated) | < 10% | 60% | 58 µM
Cc1ccccc1CC(=O)N1N=C(c2ccccc2C)CC1(O)C(F)(F)F (configuration not stated) | < 10% | 20% | –
COc1ccccc1CC(=O)N1N=C(c2ccccc2C)CC1(O)C(F)(F)F (configuration not stated) | < 10% | 60% | –
O=C(Cc1ccccc1)N1N=C(c2ccccc2)CC1(O)C(F)(F)F (configuration not stated) | < 10% | < 10% | –
O=C(Cc1ccccc1)N1N=C(c2ccccc2Cl)CC1(O)C(F)(F)F (configuration not stated) | 50% | – | 33 µM
Cc1cccc(C2=NN(C(=O)Cc3ccc(Cl)cc3)C(O)(C(F)(F)F)C2)c1 (configuration not stated) | < 10% | – | 60 µM

SMILES | inhibition (MDA-MB-231) | inhibition [1] | IC50 [2]
Cc1cccc(C2=NN(C(=O)c3ccccc3)C(O)(C(F)(F)F)C2)c1 (configuration not stated) | < 10% | 30% | –
COc1ccccc1C1=NN(C(=O)Cc2ccccc2)C(O)(C(F)(F)F)C1 (configuration not stated) | < 10% | 25% | –
O=C(Cc1ccccc1)N1N=C(c2ccc([N+](=O)[O-])cc2)CC1(O)C(F)(F)F (configuration not stated) | < 10% | < 10% | –
CC(=O)Nc1ccc(C2=NN(C(=O)Cc3ccccc3)C(O)(C(F)(F)F)C2)cc1 (configuration not stated) | < 10% | < 10% | –
Cc1cccc(C2(O)CC(C(F)(F)F)=NN2C(=O)c2ccccc2)c1 (configuration not stated) | < 10% | < 10% | –
O=C(Cc1ccccc1)N1N=C(c2ccc(Cl)cc2)CC1(O)C(F)(F)F (configuration not stated) | < 10% | < 10% | –
Cc1cccc(C2=NN(C(=O)COc3ccccc3)C(O)(C(F)(F)F)C2)c1 (configuration not stated) | < 10% | < 10% | –
Cc1cccc(C2=NN(C(=O)Cc3cccc(Cl)c3)C(O)(C(F)(F)F)C2)c1 (configuration not stated) | < 10% | – | 75 µM
O=C(Cc1ccccc1)N1N=C(c2cc(Cl)ccc2Cl)CC1(O)C(F)(F)F (configuration not stated) | < 10% | 60% | 54 µM
Cc1ccccc1C1=NN(C(=O)COc2ccccc2)C(O)(C(F)(F)F)C1 (configuration not stated) | < 20% | – | 105 µM
N#Cc1ccc(C2=NN(C(=O)Cc3ccccc3)C(O)(C(F)(F)F)C2)cc1 (configuration not stated) | < 10% | < 10% | –
Cc1ccccc1C1=NN(C(=O)CC2CCCCC2)C(O)(C(F)(F)F)C1 (configuration not stated) | < 10% | < 10% | –
O=C(Cc1ccccc1)N1N=C(c2cccnc2)CC1(O)C(F)(F)F (configuration not stated) | < 10% | < 10% | –
O=C(Cc1ccccc1)N1N=C(c2cccc(C(F)(F)F)c2)CC1(O)C(F)(F)F (configuration not stated) | < 10% | – | 29 µM
Cc1ccc(CC(=O)N2N=C(c3ccccc3C)CC2(O)C(F)(F)F)cc1 (configuration not stated) | < 10% | – | 55 µM
O=C(Cc1ccccc1)N1N=C(c2ccccc2[N+](=O)[O-])CC1(O)C(F)(F)F (configuration not stated) | < 10% | 40% | –
Cc1cccc(C2=NN(C(=O)Cc3ccccc3C)C(O)(C(F)(F)F)C2)c1 (configuration not stated) | < 10% | < 10% | –
N#Cc1cccc(C2=NN(C(=O)Cc3ccccc3)C(O)(C(F)(F)F)C2)c1 (configuration not stated) | < 10% | < 10% | –
COc1ccccc1CC(=O)N1N=C(c2cccc(C)c2)CC1(O)C(F)(F)F (configuration not stated) | < 10% | 50% | –

Source: ChEMBL document CHEMBL4118190, “An SAR study of hydroxy-trifluoromethylpyrazolines as inhibitors of Orai1-mediated store operated Ca2+ entry in MDA-MB-231 breast cancer cells using a convenient Fluorescence Imaging Plate Reader assay” (Bioorg Med Chem, 2018)
